From ChEMBL document CHEMBL3352791, “Thioaryl naphthylmethanone oxime ether analogs as novel anticancer agents” (J Med Chem, 2014)
pEC50: −log10 of the molar value. Calls of active or inactive are those of the source.

What was measured:
[1] = target: Epidermal growth factor receptor (Homo sapiens) (UniProt P00533); assay: Inhibition of EGF-induced EGFR phosphorylation at Tyr1148 in human MDA-MB-231 cells at 1 uM by ELISA; type: cell-based
[2] = system: MDA-MB-231; assay: Inhibition of MMP9 expression in human MDA-MB-231 cells at 1 uM after 24 hrs by qPCR analysis; type: functional, cell-based
Method in brief: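 MDA-MB-231 cells treated at 1µM. Transcript levels measured by qPCR with GAPDH as internal control.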

[3] = system: MDA-MB-231; assay: Inhibition of VEGF-C expression in human MDA-MB-231 cells at 1 uM after 24 hrs by qPCR analysis; type: functional, cell-based
Method in brief: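 Gene expression was measured by qPCR in MDA-MB-231 breast cancer cells treated with 1µM compound. GAPDH served as the housekeeping internal control.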

[4] = system: MCF7; assay: Antitumor activity against human MCF7 cells xenografted in NIH-3 mouse assessed as reduction in PCNA level in tumor at 16 mg/kg, po for 25 days by Western blot analysis; type: functional, organism-based; set-up: dose 16 mg/kg
[5] = system: MDA-MB-231; assay: Effect on intracellular calcium level in human MDA-MB-231 cells at 1 to 25 uM by flow cytometry; type: functional, cell-based
Method in brief: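 Trypsinized cells washed in PBS (pH 7.4), loaded with Fluo-4AM 45 min in HBSS, washed and resuspended in calcium-free HBSS; baseline fluorescence read 2 min by flow cytometry, then 7 min after compound addition.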

[6] = system: MDA-MB-231; assay: Inhibition of CDC42 protein expression in human MDA-MB-231 cells at 1 uM after 24 hrs by ELISA; type: functional, cell-based
Method in brief: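 MDA-MB-231 cells treated at 1µM for 24 h. CDC42 protein measured with a G-LISA ELISA kit.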

[7] = target: Epidermal growth factor receptor (Homo sapiens) (UniProt P00533); assay: Inhibition of EGF-induced EGFR2 phosphorylation in human MDA-MB-231 cells at 1 uM by ELISA; type: cell-based
Method in brief: (§1)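 MDA-MB-231 cells pretreated 1 h in serum-free medium, then EGF-stimulated for 15 min and lysed. Equal lysate protein (Bradford) assayed by ELISA kits for p-EGFR (Tyr1068, Tyr845, Tyr1173) and p-HER2. Absorbance read at 450 nm, normalized to total EGFR or HER2.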

[8] = target: Phosphodiesterase 6 (Homo sapiens) (UniProt Q13956+P18545+P35913+O43924+P16499+P51160); assay: Inhibition of PDE6AB (unknown origin) activity at 1 to 10 uM; type: protein assay
Method in brief: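 PDE6AB activity was measured by radiometric assay, a modification of the Thompson and Appleman two-step method. Sildenafil 1µM served as reference standard.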

[9] = target: Ribosomal protein S6 kinase beta-1 (Homo sapiens) (UniProt P23443); assay: Inhibition of p70S6K (unknown origin) at 10 uM
Method in brief: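 Cell-free kinase profiling was run as a standard 33P-ATP-based in vitro kinase assay.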

[10] = target: T1, Mitogen-activated protein kinase; ERK1/ERK2 (Homo sapiens) (UniProt P27361+P28482); assay: Inhibition of EGF-induced ERK1/2 phosphorylation in human MCF7 cells at 1 uM by ELISA; type: cell-based
[11] = target: Insulin receptor (Homo sapiens) (UniProt P06213); assay: Inhibition of IR (unknown origin) at 10 uM
[12] = target: T1, Mitogen-activated protein kinase; ERK1/ERK2 (Homo sapiens); assay: Inhibition of basal level ERK1/2 phosphorylation in human MDA-MB-231 cells at 1 uM by ELISA; type: cell-based
[13] = system: DLD-1; assay: Antitumor activity against human DLD1 cells assessed as reduction in CD133 positive in colon cancer stem cells after 24 hrs by flow cytometry; type: functional, cell-based
[14] = system: MDA-MB-231; assay: Cytotoxicity against human […] cells assessed as cell viability at 5 uM by MTT assay in presence of z-IETD-FMK caspase-8 inhibitor; type: functional, cell-based
Method in brief: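 Cells seeded 1×10^4/well in DMEM with 10% FBS, adhered overnight, serum-starved 4 h; pre-incubated 2 h with Z-IETD-FMK or Z-LEHD-FMK (10µM each), then 5μM compound for a further 24 h; viability by MTT.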

[15] = target: RAC-alpha serine/threonine-protein kinase (Homo sapiens) (UniProt P31749); assay: Inhibition of basal level AKT phosphorylation in human MDA-MB-231 cells at 1 uM by ELISA; type: cell-based
[16] = target: Signal transducer and activator of transcription 3 (Homo sapiens) (UniProt P40763); assay: Inhibition of EGF-induced STAT3 phosphorylation in human MCF7 cells at 1 uM by ELISA; type: cell-based
[17] = system: MCF7; assay: Antiproliferative activity against human […] cells at 2.5 to 7.5 uM by annexin V-FITC/propidium iodide staining-based flow cytometric analysis; type: functional, cell-based
[18] = target: Focal adhesion kinase 1 (Homo sapiens) (UniProt Q05397); assay: Inhibition of EGF-induced FAK phosphorylation at Tyr397 in human MDA-MB-231 cells at 1 uM by ELISA; type: cell-based
[19] = system: MCF7; assay: Antitumor activity against human MCF7 cells xenografted in NIH-3 mouse assessed as effect on tumor volume at 8 mg/kg, po for 29 days relative to control; type: functional, organism-based; set-up: dose 8 mg/kg
Method in brief: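 MCF-7 cells (5x10^6 in 100μl PBS) injected intraperitoneally into NIH-III nude mice; after tumor induction, groups of n=10 dosed orally daily for 29 days at 8 or 16 mg/kg/day in 1% carboxymethyl cellulose (vehicle controls). Tumor diameter by vernier calipers every third day; volume = π/6×d³ (d mean diameter).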

[20] = target: Epidermal growth factor receptor (Homo sapiens) (UniProt P00533); assay: Inhibition of EGF-induced EGFR phosphorylation at Tyr845 in human MDA-MB-231 cells at 1 uM by ELISA; type: cell-based; method in brief: as §1
[21] = target: Signal transducer and activator of transcription 3 (Homo sapiens) (UniProt P40763); assay: Inhibition of basal level STAT3 phosphorylation in human MDA-MB-231 cells at 1 uM by ELISA; type: cell-based
[22] = system: MDA-MB-231; assay: Antiproliferative activity against human ER-positive MDA-MB-231 cells after 24 hrs by MTT assay; type: functional, cell-based; settings: mda-mb-231
[23] = system: MDA-MB-231; assay: Cell cycle arrest in human […] cells assessed as accumulation at S phase at 7.5 uM by propidium iodide staining by FACS analysis (reference value: 13.72%); type: functional
[24] = Antiproliferative activity against human DLD1 cells after 24 hrs by MTT assay; type: functional, cell-based; settings: DLD-1, 24 h
Method in brief: (§2)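 MTT viability: cells seeded at 1×10^4 per well in DMEM with 10% FBS, left to adhere overnight, then serum-starved 4 h. Compounds were given at a range of doses, with 0.1% DMSO vehicle as control. EC50 was taken from dose-response curves spanning 100nM-50µM. Data are mean ± SEM from at least three independent experiments.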

[25] = Safety index, ratio of IC50 for human MCF10A cells to EC50 for human HCT116 cells; type: toxicity, cell-based, MCF-10A; settings: MCF10A cells versus HCT116 cells, read-out: Ratio IC50/EC50
Method in brief: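 Safety index is the IC50 in the normal cells divided by the EC50 in the cancer cells. Both values come from MTT assays: cells in DMEM with 10% FBS, serum-starved 4 h, then exposed to compound across a 100nM-50µM dose range with 0.1% DMSO as vehicle control.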

[26] = Antiproliferative activity against human HCT116 cells after 24 hrs by MTT assay; type: functional, cell-based; settings: HCT-116, 24 h; method in brief: as §2
[27] = Antiproliferative activity against human prostate, androgen receptor positive DU145 cells after 24 hrs by MTT assay; type: functional, cell-based, DU-145; settings: du-145

Chain of Epidermal growth factor receptor (Homo sapiens) (P00533 whole entry): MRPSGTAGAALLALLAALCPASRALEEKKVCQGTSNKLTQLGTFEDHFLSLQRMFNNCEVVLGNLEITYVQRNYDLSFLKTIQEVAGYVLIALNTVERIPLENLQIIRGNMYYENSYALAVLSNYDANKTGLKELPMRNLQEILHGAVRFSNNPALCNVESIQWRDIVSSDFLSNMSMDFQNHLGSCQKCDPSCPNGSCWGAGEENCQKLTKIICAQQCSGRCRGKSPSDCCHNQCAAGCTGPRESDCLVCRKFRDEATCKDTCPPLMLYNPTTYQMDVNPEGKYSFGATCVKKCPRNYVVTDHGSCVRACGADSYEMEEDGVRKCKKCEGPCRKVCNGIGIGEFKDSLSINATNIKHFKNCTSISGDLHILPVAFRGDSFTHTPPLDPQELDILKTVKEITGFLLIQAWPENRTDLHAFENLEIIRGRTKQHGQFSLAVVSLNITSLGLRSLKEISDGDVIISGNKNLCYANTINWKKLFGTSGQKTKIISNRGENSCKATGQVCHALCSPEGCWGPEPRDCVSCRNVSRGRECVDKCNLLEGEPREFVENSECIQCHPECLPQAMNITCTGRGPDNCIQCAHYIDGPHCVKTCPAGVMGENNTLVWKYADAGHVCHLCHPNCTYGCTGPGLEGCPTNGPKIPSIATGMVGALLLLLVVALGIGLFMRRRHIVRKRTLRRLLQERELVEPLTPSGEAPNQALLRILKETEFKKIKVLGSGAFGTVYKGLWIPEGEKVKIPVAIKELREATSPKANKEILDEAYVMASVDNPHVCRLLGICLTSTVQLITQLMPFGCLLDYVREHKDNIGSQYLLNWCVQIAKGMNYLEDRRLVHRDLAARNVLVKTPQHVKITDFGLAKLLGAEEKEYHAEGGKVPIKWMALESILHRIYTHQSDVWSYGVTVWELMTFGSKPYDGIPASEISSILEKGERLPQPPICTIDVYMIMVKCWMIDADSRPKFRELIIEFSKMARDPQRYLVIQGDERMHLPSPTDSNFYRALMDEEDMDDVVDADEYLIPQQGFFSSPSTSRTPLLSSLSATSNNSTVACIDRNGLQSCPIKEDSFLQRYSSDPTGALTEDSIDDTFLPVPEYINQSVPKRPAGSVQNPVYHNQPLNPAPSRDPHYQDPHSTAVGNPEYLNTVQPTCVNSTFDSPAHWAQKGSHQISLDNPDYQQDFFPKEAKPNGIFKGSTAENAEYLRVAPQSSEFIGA
Chain of Signal transducer and activator of transcription 3 (Homo sapiens) (P40763 whole entry): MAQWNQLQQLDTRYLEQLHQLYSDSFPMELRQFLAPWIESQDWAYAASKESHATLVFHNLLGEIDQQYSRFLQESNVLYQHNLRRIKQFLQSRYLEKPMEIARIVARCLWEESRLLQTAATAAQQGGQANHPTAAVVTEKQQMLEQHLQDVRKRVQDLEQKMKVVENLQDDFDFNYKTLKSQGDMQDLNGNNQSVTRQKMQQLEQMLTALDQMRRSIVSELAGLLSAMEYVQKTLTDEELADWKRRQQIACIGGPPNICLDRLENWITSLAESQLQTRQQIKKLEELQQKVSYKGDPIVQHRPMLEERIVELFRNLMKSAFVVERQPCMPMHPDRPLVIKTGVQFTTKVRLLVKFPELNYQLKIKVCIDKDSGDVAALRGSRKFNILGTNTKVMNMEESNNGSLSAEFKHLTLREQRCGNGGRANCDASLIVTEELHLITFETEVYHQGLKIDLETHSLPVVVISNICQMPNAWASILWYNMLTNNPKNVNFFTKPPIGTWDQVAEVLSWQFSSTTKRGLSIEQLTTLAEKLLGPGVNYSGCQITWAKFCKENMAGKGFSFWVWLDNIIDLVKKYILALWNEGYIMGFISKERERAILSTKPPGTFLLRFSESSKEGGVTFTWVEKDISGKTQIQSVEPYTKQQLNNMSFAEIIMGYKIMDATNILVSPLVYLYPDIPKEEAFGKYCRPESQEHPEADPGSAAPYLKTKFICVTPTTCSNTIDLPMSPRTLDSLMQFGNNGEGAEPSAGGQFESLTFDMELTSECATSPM
T1 sequence (P27361 whole entry, looked up): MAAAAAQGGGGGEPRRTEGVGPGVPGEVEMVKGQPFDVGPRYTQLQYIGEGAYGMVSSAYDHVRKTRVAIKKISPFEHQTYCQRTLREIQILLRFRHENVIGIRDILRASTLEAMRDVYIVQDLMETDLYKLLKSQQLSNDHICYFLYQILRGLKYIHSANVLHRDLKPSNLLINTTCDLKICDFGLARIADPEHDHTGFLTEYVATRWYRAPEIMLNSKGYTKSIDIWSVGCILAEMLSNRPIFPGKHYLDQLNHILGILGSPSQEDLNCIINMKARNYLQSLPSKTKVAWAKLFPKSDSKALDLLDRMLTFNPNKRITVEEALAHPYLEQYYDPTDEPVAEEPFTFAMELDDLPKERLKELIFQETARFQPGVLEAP
T1 sequence (P28482 whole entry, looked up): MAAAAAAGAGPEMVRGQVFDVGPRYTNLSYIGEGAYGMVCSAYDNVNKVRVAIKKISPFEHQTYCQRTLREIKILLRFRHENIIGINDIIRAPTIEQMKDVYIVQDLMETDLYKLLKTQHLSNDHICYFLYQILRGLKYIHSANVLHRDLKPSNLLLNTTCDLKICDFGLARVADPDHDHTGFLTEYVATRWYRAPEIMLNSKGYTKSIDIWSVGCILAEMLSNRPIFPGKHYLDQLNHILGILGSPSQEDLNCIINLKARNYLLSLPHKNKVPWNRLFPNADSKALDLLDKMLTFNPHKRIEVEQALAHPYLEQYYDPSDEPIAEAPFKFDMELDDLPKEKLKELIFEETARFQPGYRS
Chain of Ribosomal protein S6 kinase beta-1 (Homo sapiens) (P23443 whole entry, looked up): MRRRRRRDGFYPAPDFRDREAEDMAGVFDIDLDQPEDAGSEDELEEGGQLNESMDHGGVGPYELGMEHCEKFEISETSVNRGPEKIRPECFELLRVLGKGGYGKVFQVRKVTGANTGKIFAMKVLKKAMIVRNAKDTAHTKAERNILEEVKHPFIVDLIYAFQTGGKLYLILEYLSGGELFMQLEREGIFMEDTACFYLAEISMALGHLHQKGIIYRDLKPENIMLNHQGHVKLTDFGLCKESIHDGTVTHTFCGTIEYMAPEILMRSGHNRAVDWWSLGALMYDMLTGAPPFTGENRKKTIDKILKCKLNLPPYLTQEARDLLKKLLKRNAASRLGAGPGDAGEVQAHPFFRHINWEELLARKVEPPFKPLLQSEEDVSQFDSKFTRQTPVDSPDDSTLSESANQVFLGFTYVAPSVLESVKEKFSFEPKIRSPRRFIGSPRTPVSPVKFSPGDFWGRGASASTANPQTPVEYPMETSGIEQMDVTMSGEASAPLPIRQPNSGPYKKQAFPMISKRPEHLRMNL
Chain of RAC-alpha serine/threonine-protein kinase (Homo sapiens) (P31749 whole entry): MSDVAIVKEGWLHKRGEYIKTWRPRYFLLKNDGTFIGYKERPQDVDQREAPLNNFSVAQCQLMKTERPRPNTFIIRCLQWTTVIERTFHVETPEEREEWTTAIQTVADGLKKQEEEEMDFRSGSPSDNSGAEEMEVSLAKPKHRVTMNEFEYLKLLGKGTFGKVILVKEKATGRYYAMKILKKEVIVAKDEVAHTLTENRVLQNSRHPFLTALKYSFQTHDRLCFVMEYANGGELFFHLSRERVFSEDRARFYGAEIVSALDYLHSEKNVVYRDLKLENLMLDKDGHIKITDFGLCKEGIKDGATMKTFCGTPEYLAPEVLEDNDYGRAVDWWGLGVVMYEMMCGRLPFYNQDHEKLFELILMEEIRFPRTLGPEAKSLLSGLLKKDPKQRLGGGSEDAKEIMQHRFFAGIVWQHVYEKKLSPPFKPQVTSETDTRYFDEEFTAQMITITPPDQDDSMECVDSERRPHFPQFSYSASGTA
Chain of Focal adhesion kinase 1 (Homo sapiens) (Q05397 2-1052 limits assumed): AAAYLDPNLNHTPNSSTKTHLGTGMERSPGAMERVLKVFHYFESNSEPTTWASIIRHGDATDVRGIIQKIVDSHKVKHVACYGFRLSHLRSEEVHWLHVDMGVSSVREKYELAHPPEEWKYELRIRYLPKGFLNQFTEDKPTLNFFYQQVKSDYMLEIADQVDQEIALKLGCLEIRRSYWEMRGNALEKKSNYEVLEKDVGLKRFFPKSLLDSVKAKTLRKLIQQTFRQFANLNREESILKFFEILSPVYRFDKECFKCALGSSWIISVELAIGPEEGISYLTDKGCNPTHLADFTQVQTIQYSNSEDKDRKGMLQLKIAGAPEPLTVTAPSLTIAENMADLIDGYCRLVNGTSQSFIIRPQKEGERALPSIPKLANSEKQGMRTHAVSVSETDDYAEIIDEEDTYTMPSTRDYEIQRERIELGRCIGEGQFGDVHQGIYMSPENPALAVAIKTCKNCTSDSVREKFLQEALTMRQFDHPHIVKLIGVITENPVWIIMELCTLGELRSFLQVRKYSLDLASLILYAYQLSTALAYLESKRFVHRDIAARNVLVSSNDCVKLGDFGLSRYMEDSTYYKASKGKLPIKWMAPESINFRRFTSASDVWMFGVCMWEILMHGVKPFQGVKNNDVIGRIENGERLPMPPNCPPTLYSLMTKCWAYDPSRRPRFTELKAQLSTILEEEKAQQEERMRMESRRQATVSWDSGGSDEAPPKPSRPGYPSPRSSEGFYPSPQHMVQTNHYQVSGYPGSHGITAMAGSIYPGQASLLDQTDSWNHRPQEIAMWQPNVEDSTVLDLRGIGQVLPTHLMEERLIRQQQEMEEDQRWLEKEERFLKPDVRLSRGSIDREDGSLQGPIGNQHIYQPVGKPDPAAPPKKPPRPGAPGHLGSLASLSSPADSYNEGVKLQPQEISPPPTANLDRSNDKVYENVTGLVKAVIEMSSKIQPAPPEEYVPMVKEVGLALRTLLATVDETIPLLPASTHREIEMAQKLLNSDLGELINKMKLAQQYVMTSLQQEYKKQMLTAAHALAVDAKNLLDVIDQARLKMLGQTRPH

CCN(CC)CCO/N=C(\c1ccc(SC)cc1)c1cccc2ccccc12
inactive: inhibition [3] | Activity [5] | inhibition [8] | inhibition [9] | inhibition [11] | Activity [14] | inhibition [15] | inhibition [19] | inhibition [21]
active: inhibition [1] | inhibition [2] | inhibition [4] | inhibition [6] | inhibition [7] | inhibition [10] | inhibition [12] | inhibition [13] | inhibition [16] | Activity [17] | inhibition [18] | inhibition [20]

CCN(CC)CCO/N=C(\c1ccc(SC)cc1)c1cccc2ccccc12.O=C(O)C(=O)O
2.74%: Activity [23]
2.5: selectivity ratio [25]
4.81: pEC50 [24]
5.11: pEC50 [26]
5.05: pEC50 [27]
5.14: pEC50 [22]
